Measurements from ChEMBL document CHEMBL4007421, “Discovery and Preclinical Characterization of 3-((4-(4-Chlorophenyl)-7-fluoroquinoline-3-yl)sulfonyl)benzonitrile, a Novel Non-acetylenic Metabotropic Glutamate Receptor 5 (mGluR5) Negative Allosteric Modulator for Psychiatric Indications” (J Med Chem, 2017).
≈ marks a conversion by molar mass, not a printed value. Calls of active or inactive are those of the source. The calls are words filed in the database; no cut-off is given here.

Key:
[1] = test system: Liver; assay: Intrinsic clearance in rat liver microsomes at 2.5 uM assessed per gram of liver; assay type: ADME, microsome
[2] = Tmax in fasted female beagle dog at 1 mg/kg, po; assay type: ADME, organism-based, Canis lupus familiaris; settings: in vivo
Summary of the method: (§1)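 Single-dose PK: i.v. and oral dosing in Crl:CD(SD) rats and beagle dogs, plus a pilot oral nasogastric study in Cynomolgus monkeys using a Type IV lipid formulation. Rat i.v. vehicle was 80% cosolvent. Monkeys were fasted from 2 h before until 2 h after dosing, n=3 per sex. Rats also received [14C]-labelled compound orally at 50 mg/kg, with total radioactivity followed. Parameters are means; monkey values are medians.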

[3] = test system: Rattus norvegicus; assay: Anxiolytic activity in po dosed Wistar rat assessed as reduction in ultrasonic vocalization; assay type: functional
[4] = AUC(0 to 8 hrs) in fasted female cynomolgus monkey at 9 mg/kg, po administered as single dose; assay type: ADME, organism-based, Macaca fascicularis; parameters: time < 6 hr, dose 9 mg/kg, route oral; settings: in vivo
[5] = Plasma protein binding in dog; assay type: ADME, cell-free, Canis lupus familiaris; settings: read-out: PPB (converted)
[6] = test system: Plasma; assay: Plasma concentration in Wistar rat at 30 mg/kg, po administered as single dose; assay type: ADME, organism-based; settings: in vivo
[7] = Tmax in male beagle dog at 0.5 mg/kg, iv administered as infusion; assay type: ADME, organism-based, Canis lupus familiaris; settings: in vivo; summary of the method: as §1
[8] = test system: Rattus norvegicus; assay: Anxiolytic activity in po dosed Wistar rat assessed as reduction in freezing behavior by contextual fearing test; assay type: functional
[9] = test system: Rattus norvegicus; assay: Terminal elimination half life in female Crl:CD(SD) rat at 50 mg/kg, po using [14C]labeled compound; assay type: ADME, organism-based; settings: in vivo; summary of the method: as §1
[10] = Terminal elimination half life in fasted female cynomolgus monkey at 9 mg/kg, po administered as single dose; assay type: ADME, organism-based, Macaca fascicularis; settings: in vivo, read-out: beta t1/2 (converted); summary of the method: as §1
[11] = Plasma concentration in ip dosed Wistar rat at anxiolytic MED administered as suspension after 45 mins during Vogel punished drinking conflict test; assay type: ADME, organism-based
Summary of the method: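 Vehicle was a suspension containing 5% Tween 80, given i.p. at the Vogel minimum effective dose. Plasma was sampled about 45 min after dosing, right after the Vogel punished drinking test.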

[12] = Terminal elimination half life in female beagle dog at 0.5 mg/kg, iv administered as infusion; assay type: ADME, organism-based, Canis lupus familiaris; settings: in vivo, read-out: beta t1/2 (converted); summary of the method: as §1
[13] = Tmax in female Crl:CD(SD) rat at 4.5 mg/kg, po; assay type: ADME, organism-based; settings: in vivo; summary of the method: as §1
[14] = target: T1, Cytochrome P450 1A2 (Homo sapiens, UniProt P05177); assay: Inhibition of CYP1A2 in human liver microsomes; assay type: ADME
T1 sequence (P05177 whole entry): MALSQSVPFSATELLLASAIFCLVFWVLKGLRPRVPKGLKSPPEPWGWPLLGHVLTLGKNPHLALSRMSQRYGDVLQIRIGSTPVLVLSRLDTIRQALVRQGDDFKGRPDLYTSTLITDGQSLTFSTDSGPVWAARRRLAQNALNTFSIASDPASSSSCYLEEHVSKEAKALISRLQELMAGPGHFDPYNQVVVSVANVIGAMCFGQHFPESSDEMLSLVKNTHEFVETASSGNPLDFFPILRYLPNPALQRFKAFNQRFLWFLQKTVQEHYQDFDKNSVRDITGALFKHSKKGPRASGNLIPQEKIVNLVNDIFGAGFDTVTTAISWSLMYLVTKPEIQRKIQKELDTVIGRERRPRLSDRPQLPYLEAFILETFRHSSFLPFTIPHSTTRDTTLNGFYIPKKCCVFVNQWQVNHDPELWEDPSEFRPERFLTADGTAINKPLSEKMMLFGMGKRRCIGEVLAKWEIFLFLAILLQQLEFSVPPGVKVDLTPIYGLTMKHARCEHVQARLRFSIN

[15] = Aqueous solubility of the compound at pH 7.4; assay type: physicochemical
[16] = Terminal elimination half life in male beagle dog at 0.5 mg/kg, iv administered as infusion; assay type: ADME, organism-based, Canis lupus familiaris; settings: in vivo, read-out: beta t1/2 (converted); summary of the method: as §1
[17] = Terminal elimination half life in female Crl:CD(SD) rat at 0.5 mg/kg, iv; assay type: ADME, organism-based; settings: in vivo, read-out: beta t1/2 (converted); summary of the method: as §1
[18] = target: Metabotropic glutamate receptor 1 (Rattus norvegicus) (UniProt P23385); assay: Negative allosteric modulation of mGluR1 in newborn Sprague-Dawley rat cerebelli assessed as reduction of DHPG-induced cytosolic Ca2+ influx after 10 to 20 mins by fluo-4/AM-dye based fluorometric analysis; assay type: functional
Chain of Metabotropic glutamate receptor 1 (Rattus norvegicus) (P23385 19-1199 limits assumed): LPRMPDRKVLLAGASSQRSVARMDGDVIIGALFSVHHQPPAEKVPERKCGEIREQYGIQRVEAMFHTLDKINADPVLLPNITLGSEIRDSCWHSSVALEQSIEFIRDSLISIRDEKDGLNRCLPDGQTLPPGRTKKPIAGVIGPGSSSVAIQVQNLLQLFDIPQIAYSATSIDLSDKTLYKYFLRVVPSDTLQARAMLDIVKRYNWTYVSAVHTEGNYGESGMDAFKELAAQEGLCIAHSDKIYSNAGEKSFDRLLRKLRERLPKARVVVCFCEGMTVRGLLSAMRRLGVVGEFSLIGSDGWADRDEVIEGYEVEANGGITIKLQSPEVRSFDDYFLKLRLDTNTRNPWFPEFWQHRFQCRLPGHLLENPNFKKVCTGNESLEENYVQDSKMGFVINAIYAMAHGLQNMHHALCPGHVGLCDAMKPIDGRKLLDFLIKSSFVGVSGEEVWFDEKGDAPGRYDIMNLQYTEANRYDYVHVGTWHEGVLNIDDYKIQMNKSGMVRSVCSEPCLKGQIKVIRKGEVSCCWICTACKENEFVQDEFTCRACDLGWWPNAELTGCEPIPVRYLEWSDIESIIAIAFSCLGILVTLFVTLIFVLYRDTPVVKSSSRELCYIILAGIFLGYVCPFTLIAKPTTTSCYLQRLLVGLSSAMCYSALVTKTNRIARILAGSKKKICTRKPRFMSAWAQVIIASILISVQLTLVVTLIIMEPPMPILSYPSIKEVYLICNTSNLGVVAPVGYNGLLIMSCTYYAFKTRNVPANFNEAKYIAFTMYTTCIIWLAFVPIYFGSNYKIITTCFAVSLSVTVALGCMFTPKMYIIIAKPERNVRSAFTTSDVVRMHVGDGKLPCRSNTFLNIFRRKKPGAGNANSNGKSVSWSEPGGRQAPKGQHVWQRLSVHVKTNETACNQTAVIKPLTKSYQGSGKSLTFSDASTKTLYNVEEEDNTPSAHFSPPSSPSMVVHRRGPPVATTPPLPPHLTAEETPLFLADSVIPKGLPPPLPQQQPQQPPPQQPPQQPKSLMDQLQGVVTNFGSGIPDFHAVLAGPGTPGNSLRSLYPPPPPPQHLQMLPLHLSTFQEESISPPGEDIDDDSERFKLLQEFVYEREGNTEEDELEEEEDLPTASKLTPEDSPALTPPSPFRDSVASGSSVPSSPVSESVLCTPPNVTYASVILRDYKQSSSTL

[19] = Tmax in fasted female cynomolgus monkey at 9 mg/kg, po administered as single dose; assay type: ADME, organism-based, Macaca fascicularis; settings: in vivo; summary of the method: as §1
[20] = Terminal elimination half life in fasted female beagle dog at 1 mg/kg, po; assay type: ADME, organism-based, Canis lupus familiaris; settings: in vivo, read-out: beta t1/2 (converted); summary of the method: as §1
[21] = Cmax in female Crl:CD(SD) rat at 4.5 mg/kg, po; assay type: ADME, organism-based; parameters: dose 4.5 mg/kg, route oral; settings: in vivo
[22] = Terminal elimination half life in male Crl:CD(SD) rat at 4.5 mg/kg, po; assay type: ADME, organism-based; settings: in vivo, read-out: beta t1/2 (converted); summary of the method: as §1
[23] = target: T2, Metabotropic glutamate receptor 5 (Homo sapiens, UniProt P41594); assay: Displacement of [3H]M-MPEP from recombinant human mGluR5a expressed in human A18 cell membrane homogenate
T2 sequence (P41594 whole entry, the tested form may be a part): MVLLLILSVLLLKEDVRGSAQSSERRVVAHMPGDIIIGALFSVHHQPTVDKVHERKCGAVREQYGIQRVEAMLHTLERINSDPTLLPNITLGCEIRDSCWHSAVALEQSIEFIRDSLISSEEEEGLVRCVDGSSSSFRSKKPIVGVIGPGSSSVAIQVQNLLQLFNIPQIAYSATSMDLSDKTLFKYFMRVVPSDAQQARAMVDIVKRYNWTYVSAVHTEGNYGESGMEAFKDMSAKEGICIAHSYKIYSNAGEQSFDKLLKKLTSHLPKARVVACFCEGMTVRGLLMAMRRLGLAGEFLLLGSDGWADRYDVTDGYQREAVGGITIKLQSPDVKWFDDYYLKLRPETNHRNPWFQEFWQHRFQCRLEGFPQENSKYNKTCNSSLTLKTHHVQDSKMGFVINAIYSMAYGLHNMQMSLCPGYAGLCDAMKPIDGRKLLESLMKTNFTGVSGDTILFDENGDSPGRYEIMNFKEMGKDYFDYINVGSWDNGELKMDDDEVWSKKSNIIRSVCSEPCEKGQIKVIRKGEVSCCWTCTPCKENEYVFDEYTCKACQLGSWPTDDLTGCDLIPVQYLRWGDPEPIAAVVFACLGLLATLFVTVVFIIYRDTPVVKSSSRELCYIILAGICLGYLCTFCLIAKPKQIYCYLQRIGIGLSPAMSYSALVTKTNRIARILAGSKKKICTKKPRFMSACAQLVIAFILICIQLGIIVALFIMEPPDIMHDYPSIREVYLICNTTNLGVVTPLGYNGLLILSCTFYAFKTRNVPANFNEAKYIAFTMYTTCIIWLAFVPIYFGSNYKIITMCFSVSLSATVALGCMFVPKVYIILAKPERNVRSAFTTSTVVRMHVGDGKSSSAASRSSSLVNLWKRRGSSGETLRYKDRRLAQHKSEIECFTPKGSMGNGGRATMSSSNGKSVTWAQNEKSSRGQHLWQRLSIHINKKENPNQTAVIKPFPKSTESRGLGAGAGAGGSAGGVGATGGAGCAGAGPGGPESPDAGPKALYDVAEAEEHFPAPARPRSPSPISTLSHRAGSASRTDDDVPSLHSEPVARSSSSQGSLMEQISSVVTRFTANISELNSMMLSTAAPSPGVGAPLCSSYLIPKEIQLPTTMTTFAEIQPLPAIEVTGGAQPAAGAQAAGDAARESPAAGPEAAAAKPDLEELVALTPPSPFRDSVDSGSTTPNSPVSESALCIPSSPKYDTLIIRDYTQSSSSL

[24] = AUC in male beagle dog at 0.5 mg/kg, iv administered as infusion; assay type: ADME, organism-based, Canis lupus familiaris; settings: in vivo
[25] = Cmax in male beagle dog at 0.5 mg/kg, iv administered as infusion; assay type: ADME, organism-based, Canis lupus familiaris; parameters: dose 0.5 mg/kg, route intravenous; settings: in vivo
[26] = Cmax in male Crl:CD(SD) rat at 4.5 mg/kg, po; assay type: ADME, organism-based; parameters: dose 4.5 mg/kg, route oral; settings: in vivo
[27] = test system: Rattus norvegicus; assay: Toxicity in po dosed Harlan-Wistar rat assessed as effect on ambulatory movement at 10 to 30 mg/kg, po by photocell-based activity monitor test; assay type: organism-based; settings: in vivo
Summary of the method: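 Male Wistar rats were given 0, 10, 30 or 50 mg/kg p.o. Spontaneous locomotor activity (ambulatory movement) was recorded in a photocell-based activity monitor.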

[28] = Clearance in female Crl:CD(SD) rat at 0.5 mg/kg, iv; assay type: ADME, organism-based; settings: in vivo
[29] = target: Cytochrome P450 2C9 (Homo sapiens, UniProt P11712); assay: Inhibition of CYP2C9 in human liver microsomes; assay type: ADME
Chain of Cytochrome P450 2C9 (P11712 whole entry): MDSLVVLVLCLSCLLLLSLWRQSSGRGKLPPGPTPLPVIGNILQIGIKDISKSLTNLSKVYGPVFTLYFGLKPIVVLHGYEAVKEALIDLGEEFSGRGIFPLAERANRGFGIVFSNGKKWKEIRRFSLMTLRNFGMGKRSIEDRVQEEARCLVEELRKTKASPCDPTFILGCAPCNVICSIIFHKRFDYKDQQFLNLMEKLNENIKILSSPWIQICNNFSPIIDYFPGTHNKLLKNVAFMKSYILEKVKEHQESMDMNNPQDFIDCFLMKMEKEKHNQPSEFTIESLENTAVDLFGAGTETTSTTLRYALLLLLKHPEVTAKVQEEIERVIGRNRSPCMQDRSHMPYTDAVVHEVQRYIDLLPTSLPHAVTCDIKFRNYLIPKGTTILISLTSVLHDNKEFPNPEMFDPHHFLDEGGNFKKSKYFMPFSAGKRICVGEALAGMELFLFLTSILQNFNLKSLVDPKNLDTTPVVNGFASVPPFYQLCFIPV

[30] = AUC in male Crl:CD(SD) rat at 4.5 mg/kg, po; assay type: ADME, organism-based; settings: in vivo
[31] = target: Metabotropic glutamate receptor 5 (Rattus norvegicus, UniProt P31424); assay: Negative allosteric modulation of mGluR5 in E17 Sprague-Dawley rat primary neuronal cultures assessed as reduction of DHPG-induced cytosolic Ca2+ influx after 10 to 20 mins by fluo-4/AM-dye based fluorometric analysis; assay type: functional
Chain of Metabotropic glutamate receptor 5 (Rattus norvegicus, UniProt P31424) (P31424 whole entry): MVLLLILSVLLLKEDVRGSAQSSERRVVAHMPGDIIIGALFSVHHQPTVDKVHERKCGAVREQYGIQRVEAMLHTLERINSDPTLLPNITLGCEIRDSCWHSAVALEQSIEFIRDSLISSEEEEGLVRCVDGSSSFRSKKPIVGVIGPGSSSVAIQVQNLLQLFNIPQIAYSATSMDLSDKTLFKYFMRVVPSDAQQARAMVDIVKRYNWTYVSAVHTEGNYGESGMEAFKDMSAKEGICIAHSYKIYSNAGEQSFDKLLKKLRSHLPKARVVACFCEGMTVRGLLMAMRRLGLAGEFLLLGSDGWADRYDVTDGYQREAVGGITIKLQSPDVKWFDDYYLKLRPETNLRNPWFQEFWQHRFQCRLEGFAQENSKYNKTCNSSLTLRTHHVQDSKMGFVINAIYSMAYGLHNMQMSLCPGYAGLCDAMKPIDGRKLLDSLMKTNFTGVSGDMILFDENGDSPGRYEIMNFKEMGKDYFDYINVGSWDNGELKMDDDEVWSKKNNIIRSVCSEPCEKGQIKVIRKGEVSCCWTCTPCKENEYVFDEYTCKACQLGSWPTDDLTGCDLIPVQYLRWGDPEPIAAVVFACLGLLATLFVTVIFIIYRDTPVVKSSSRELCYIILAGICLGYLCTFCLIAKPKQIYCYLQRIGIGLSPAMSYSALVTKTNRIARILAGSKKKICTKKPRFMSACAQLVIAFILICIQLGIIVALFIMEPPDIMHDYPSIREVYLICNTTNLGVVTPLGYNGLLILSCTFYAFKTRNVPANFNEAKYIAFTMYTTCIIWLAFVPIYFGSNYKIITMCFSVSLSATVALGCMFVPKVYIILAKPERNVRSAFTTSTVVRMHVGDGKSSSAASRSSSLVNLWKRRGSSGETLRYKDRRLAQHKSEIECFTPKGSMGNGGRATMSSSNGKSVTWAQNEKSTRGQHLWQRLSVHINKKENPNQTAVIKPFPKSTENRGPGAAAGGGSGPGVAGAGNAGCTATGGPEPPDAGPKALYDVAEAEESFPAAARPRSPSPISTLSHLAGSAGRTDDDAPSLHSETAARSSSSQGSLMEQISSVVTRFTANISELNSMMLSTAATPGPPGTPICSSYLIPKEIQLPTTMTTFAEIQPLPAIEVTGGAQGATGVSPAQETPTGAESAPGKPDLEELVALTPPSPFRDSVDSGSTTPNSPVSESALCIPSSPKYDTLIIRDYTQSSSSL

[32] = test system: MDR1; assay: Ratio of apparent outward permeability to apparent inward permeability in MDCK2-MDR1 cells; assay type: ADME, cell-based, Canis lupus familiaris; settings: dog, MDCK-MDR1
Summary of the method: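 MDCKII-MDR1 cell monolayers used as an in vitro surrogate of brain penetration. Transport was measured in both the inward and outward directions, and an apparent permeability (Papp) was calculated for each. The directional ratio (PDR) is Papp outward divided by Papp inward.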

[33] = Plasma concentration in Wistar rat at 10 mg/kg, po qd for 19 days during Vogel punished drinking conflict test; assay type: ADME, organism-based
Summary of the method: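 Vogel punished-drinking test in rats after 24 h water deprivation, with 60 s unpunished drinking; oral 10 mg/kg given once daily for 19 days, vehicle group dosed only on Day 19 as first-dose control; plasma sampled right after test; n=10 per group; ANOVA with Duncan post-hoc.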

[34] = target: T2, Metabotropic glutamate receptor 5; assay: Displacement of [3H]M-MPEP from mGluR5 in male human post mortem parietal cortical tissue after 30 mins by scintillation counting method

With N#Cc1cccc(S(=O)(=O)c2cnc3cc(F)ccc3c2-c2ccc(Cl)cc2)c1 the CLint [1] was 0.25 mL/min/g, the Tmax [2] was 0.83 h and the Activity [3] was “Dose-dependent effect”. It also gave an ED50 [3] of 1.5 mg/kg, an AUC(0-t) at 6 h [4] of 0.087 µM·h and a fraction unbound [5] of 0.0025. The concentration [6] was 986 nM, the Tmax [7] was 0.5 h and the Activity [8] was “Dose-dependent effect”. For the same molecule, the ED50 [8] was 0.95 mg/kg, the “beta t1/2” value [9] was 8 h and the half-life [10] was 2.1 h. It also gave a concentration at 0.75 h [11] of 51.1 nM, a half-life [12] of 11.8 h and a Tmax [13] of 0.75 h. The IC50 [14] was > 10000 nM, the solubility [15] was 10 µg/mL (≈ 23.6 µM) and the half-life [16] was 12.2 h. The half-life [17] was 7.79 h, the Activity [18] was “Active” and the Tmax [19] was 1.3 h. The half-life [20] was 10.7 h, the Cmax [21] was 650 nM and the half-life [22] was 7.06 h. For the same molecule, the Ki [23] was 4.9 nM, the AUC [24] was 3.07 µM·h and the Cmax [25] was 1540 nM. For the same molecule, the Cmax [26] was 369 nM, the Activity [27] was “Non-Toxic” and the clearance [28] was 14.3 mL/min/kg. The IC50 [29] was > 10000 nM, the AUC [30] was 2.19 µM·h and the IC50 [31] was 19 nM. For the same molecule, the efflux ratio [32] was 0.74, the concentration at 456 h [33] was 513 nM and the Ki [34] was 10.8 nM.
